Results on 1 compound are retold here after ChEMBL document CHEMBL1151475, “Thiopurine drugs azathioprine and 6-mercaptopurine inhibit Mycobacterium paratuberculosis growth in vitro” (2008).

The test system of experiment [1] is Mycobacterium avium subsp. paratuberculosis. Description: Antituberculosis activity against Mycobacterium paratuberculosis ATCC 19698 isolated from bovine assessed as lowest drug level producing inhibition at 10^6 CFU of inoculum by agar counting method. The format is functional. The procedure, abridged: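 ATCC 19698 at 10^6 CFU was exposed to drug (1.0–64.0 μg/ml) in MGIT ParaTB medium at 37°C. Aliquots taken at 3 and 5 days were centrifuged, resuspended in PBS and declumped with glass beads. Serial dilutions were plated in quadruplicate on 7H10/OADC/mycobactin J and counted after 8 weeks. Inhibition is the lowest concentration giving a 2 log10 (99%) CFU reduction.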

Experiment [2] shares this test system. The experiment can be described thus: Antituberculosis activity against Mycobacterium paratuberculosis UCF-4 isolated from Crohn's disease patient assessed as minimum drug level required for killing after 56 days by MGIT 960 susceptibility test. The format is functional. The procedure, abridged:
(§1)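 10^5 to 10^6 CFU from single-cell suspensions inoculated in duplicate into MGIT ParaTB medium with supplement and egg yolk. Drugs were at final 0.5–64.0 μg/ml, with 128.0 μg/ml added for some strains. Tubes were incubated at 37°C in MGIT 960. Inhibition is the lowest concentration giving a time to detection longer than a drug-free 1:100 inoculum control. Killing is no positive signal through 56 days.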

Experiment [3] shares this test system. The experiment can be described thus: Antituberculosis activity against Mycobacterium paratuberculosis UCF-5 isolated from Crohn's disease patient assessed as minimum drug level required for inhibition by MGIT 960 susceptibility test. It is filed as functional. The procedure, abridged:
as §1

Experiment [4] shares this test system. The experiment can be described thus: Antituberculosis activity against Mycobacterium paratuberculosis UCF-7 isolated from Crohn's disease patient assessed as minimum drug level required for killing after 56 days by MGIT 960 susceptibility test. It is filed as functional. The procedure, abridged:
as §1

Experiment [5] has the same test system. The experiment can be described thus: Antituberculosis activity against Mycobacterium paratuberculosis B213 isolated from bovine assessed as minimum drug level required for inhibition by MGIT 960 susceptibility test. It is filed as functional. The procedure, abridged: as §1
Experiment [6] has the same test system. The experiment can be described thus: Antituberculosis activity against Mycobacterium paratuberculosis B238 isolated from bovine assessed as minimum drug level required for killing after 56 days by MGIT 960 susceptibility test. The format is functional. The procedure, abridged:
as §1

Experiment [7] concerns Mycobacterium avium. The experiment can be described thus: Antituberculosis activity against Mycobacterium avium ATCC 35712 isolated from chicken assessed as minimum drug level required for inhibition by MGIT 960 susceptibility test. The format is functional. The procedure, abridged:
as §1

In experiment [8] the test system is Mycobacterium avium. The experiment can be described thus: Antituberculosis activity against Mycobacterium avium 104 isolated from AIDS patient assessed as minimum drug level required for inhibition by MGIT 960 susceptibility test. The format is functional. The procedure, abridged:
as §1

Experiment [9] concerns Mycobacterium avium. Description: Antituberculosis activity against Mycobacterium avium JTC48627 isolated from bison fecal sample assessed as minimum drug level required for inhibition by MGIT 960 susceptibility test. It is filed as functional, Feces. In short, it runs like this: as §1
The next experiment concerns Mycolicibacterium phlei. The experiment can be described thus: Antituberculosis activity against Mycobacterium phlei ATCC 11758 assessed as minimum drug level required for inhibition by MGIT 960 susceptibility test. The format is functional. The procedure, abridged: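 MGIT ParaTB tubes were supplemented with egg yolk and inoculated in duplicate with 10^5 to 10^6 CFU from single-cell suspensions. Thiopurines were dissolved in 0.05 M NaOH in 10 mM PBS and tested at final 0.5 to 64.0 μg/ml, with 128.0 μg/ml added for some strains. Tubes ran at 37°C in the MGIT 960. The value is the lowest concentration giving a time-to-detection longer than a drug-free 1:100 inoculum control.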

The next experiment concerns Enterococcus faecalis. Description: Antituberculosis activity against Enterococcus faecalis ATCC 29212 isolated from human urine assessed as minimum drug level required for inhibition by MGIT 960 susceptibility test. It is filed as functional.
Experiment [10] deals with Mycobacterium avium subsp. paratuberculosis. The experiment can be described thus: Antituberculosis activity against Mycobacterium paratuberculosis UCF-7 isolated from Crohn's disease patient assessed as colony counts at 2 ug after 12 days by MGIT 960 susceptibility test. It is filed as functional.

Regarding `Sc1ncnc2nc[nH]c12` [MERCAPTOPURINE ANHYDROUS], the Activity is 1 µg/mL in [1]; more than 32 µg/mL in experiment [2]; 1 µg/mL in [3]; 8 µg/mL in experiment [4]; 4 µg/mL in [5]; more than 32 µg/mL in [6]. Further, the Activity is more than 64 µg/mL with Mycobacterium avium [7]; more than 64 µg/mL in the experiment with Mycobacterium avium [8]; 32 µg/mL in the experiment with Mycobacterium avium [9]; 1 µg/mL in the experiment with Mycolicibacterium phlei; more than 128 µg/mL with Enterococcus faecalis. The log10CFU/ml in experiment [10] is recorded as 3.87.
